Test [1] is described as follows: Vasorelaxant activity against U46619-induced contraction in bovine coronary artery ring at 10 uM treated after U46619 challenge. Type of test: functional, Bos taurus. The arrangement: scale not given: the % may be the effect or the level left.
Test [2] can be described thus: Vasorelaxant activity against U46619-induced contraction in bovine coronary artery ring treated after U46619 challenge. The class given is functional, tissue-based. As to conditions: Bos taurus. In short, it runs like this: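 Bioassay run 3-5 times (n = 3-5); reported values are means, ±10% SD.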
Test [3] addresses T1, Bifunctional epoxide hydrolase 2 (Homo sapiens, UniProt P34913).
T1 sequence (P34913 whole entry): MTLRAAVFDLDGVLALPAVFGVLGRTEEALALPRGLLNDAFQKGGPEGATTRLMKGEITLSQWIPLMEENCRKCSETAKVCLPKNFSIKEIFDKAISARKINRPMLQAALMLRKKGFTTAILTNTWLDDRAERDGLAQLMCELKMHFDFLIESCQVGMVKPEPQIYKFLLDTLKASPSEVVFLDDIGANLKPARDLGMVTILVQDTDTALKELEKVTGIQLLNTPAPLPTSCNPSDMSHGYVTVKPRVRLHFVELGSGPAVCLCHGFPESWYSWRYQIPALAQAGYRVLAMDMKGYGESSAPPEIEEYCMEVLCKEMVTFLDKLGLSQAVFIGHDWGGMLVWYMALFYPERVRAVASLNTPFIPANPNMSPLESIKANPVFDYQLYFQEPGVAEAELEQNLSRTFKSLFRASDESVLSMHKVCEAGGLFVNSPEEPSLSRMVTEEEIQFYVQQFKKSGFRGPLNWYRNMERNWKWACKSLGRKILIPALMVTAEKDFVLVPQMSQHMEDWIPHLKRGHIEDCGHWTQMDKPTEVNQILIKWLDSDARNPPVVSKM
The experiment in a line: Inhibition of human recombinant soluble epoxide hydrolase expressed in baculovirus system assessed as appearance of 6-methoxynaphthaldehyde product by fluorescent-based assay.

Test [4] can be described thus: Vasorelaxant activity against U46619-induced contraction in bovine coronary artery ring at 10 uM treated after U46619 challenge. The arrangement: scale not given: the % may be the effect or the level left.

The source of these data is ChEMBL document CHEMBL1151961, “14,15-Epoxyeicosa-5,8,11-trienoic acid (14,15-EET) surrogates containing epoxide bioisosteres: influence upon vascular relaxation and soluble epoxide hydrolase inhibition” (J Med Chem, 2009).

By IC50 is commonly meant the midpoint of a concentration-inhibition curve.

The structures appear in SMILES notation. Some results are limits rather than exact numbers.

In test [1], `CCCCCCN(C)C(=O)CCCC/C=C\CCCCCCC(=O)O` had an Activity of 12%. For the same compound, the EC50 in test [2] (read-out: EC50) is above 10 µM. Besides, the IC50 in test [3] is 13.9 µM.
The like results for `CCCCCN(C)C(=O)N(C)CCCC/C=C\CCCCCCC(=O)O` were, in that order, 83%, 3.2 µM and 8.48 µM.
On the same counts, the results for `CCCCCCC(=O)NCCCCCCCC#CCCCC(=O)O` are 69%, 5.7 µM and 0.272 µM.
On the same counts, the results for `CCCCCNC(=S)NCCCC/C=C\CCCCCCC(=O)O` are 99%, 1.5 µM and 0.77 µM.
As for `CCCCCNC(=O)NCCCCC#CCCCCCCC(=O)O`, the Activity in test [1] was determined as 62%. In test [2] (read-out: EC50), the EC50 was 3.1 µM. For the same compound, the IC50 in test [3] turned out to be 0.043 µM.
On the same counts, the results for `CCCCCNC(=O)NCCCCCCC/C=C\CCCC(=O)O` are 66%, 5.6 µM and 0.793 µM.
On the same counts, the results for `CCCCCNC(=O)NCCCC/C=C\CCC(=O)O` are 16%, above 10 µM and 1.36 µM.
`CCCCCNC(=O)NCCCCC#CCCC(=O)O`: the Activity in test [1] stood at 46%. Besides, the EC50 in test [2] (read-out: EC50) was above 10 µM. Besides, the IC50 in test [3] came out at 8.11 µM.
Turning to `CCCCN(C)C(=O)C(=O)N(C)CCCC/C=C\CCCCCCC(=O)O`, in test [1], the Activity stood at 70%. Further, in test [2] (read-out: EC50), the EC50 was found to be 4.4 µM. Further, in test [3], the IC50 is 17.6 µM.
On the same counts, the results for `CCCCNC(=O)NCCCCC/C=C\CCCCCCC(=O)OC` are 84%, 4.6 µM and 0.152 µM.
On the same counts, the results for `CCCCCNC(=O)NCCCC/C=C\CCCCCCC(=O)O` are 63%, 7.5 µM and 0.046 µM.
On the same counts, the results for `CCCCCNC(=O)OCCCC/C=C\CCCCCCC(=O)O` are 53%, 9.3 µM and 3.48 µM.
Compound `CCCCCc1ccc(CCCC/C=C\CCCCCCC(=O)O)o1` yielded an Activity in test [1] of 11%. Moreover, the EC50 in test [2] (read-out: EC50) was above 10 µM. Further, the IC50 in test [3] amounted to 7.15 µM.
On the same counts, the results for `CCCCCC1CN=C(CCCC/C=C\CCCCCCC(=O)OC)O1` (stereo unspecified) are 33%, above 10 µM and 0.688 µM.
For the compound `CCCCNC(=O)C(=O)NCCCC/C=C\CCCCCCC(=O)O`, the Activity in test [1] amounted to 89%. For the same compound, the EC50 in test [2] (read-out: EC50) is 1.7 µM. The IC50 in test [3] was 58.7 µM.
On the same counts, the results for `CCCCCCC(=O)N(C)CCCC/C=C\CCCCCCC(=O)O` are 64.5%, 4.3 µM and 11.2 µM.
On the same counts, the results for `CCCCCNC(=O)NCCCC/C=C/CCCCCCC(=O)O` are 29%, above 10 µM and 0.0485 µM.
As to `CCCCCCC(=O)N(CCCC/C=C\CCCCCCC(=O)O)C(C)C`, in test [1], the Activity stood at 100%. In test [2] (read-out: EC50), the EC50 came to 1.7 µM. The IC50 in test [3] came out at 19 µM.
In test [1], `CCCCCCNC(=O)NCCC/C=C\CCCCCCC(=O)O` registered an Activity of 86%. Also, the EC50 in test [2] (read-out: EC50) stood at 3.5 µM. The IC50 in test [3] came to 0.016 µM.
Regarding `CCNC(=O)NCCCC/C=C\CCCCCCCCCC(=O)O`, the Activity in test [1] is reported as 50%. In addition, the EC50 in test [2] (read-out: EC50) was above 10 µM. The 50% inhibitory concentration (IC50) in test [3] was 2.6 µM.
The like results for `CCCCCNC(=O)NOCCC/C=C\CCCCCCC(=O)O` were, in that order, 87%, 3.7 µM and 1.37 µM.
On the same counts, the results for `CCCCCCC(=O)NCCCC/C=C\CCCCCCC(=O)O` are 64.5%, 6.1 µM and 0.079 µM.
In the case of `CCCCCCNC(=O)CCCC/C=C\CCCCCCC(=O)O`, the Activity in test [1] was 74%. In addition, the EC50 in test [2] (read-out: EC50) turned out to be 4.9 µM. The IC50 in test [3] is 0.066 µM.
In turn, `CCCCCNC(=O)N(C)CCCC/C=C\CCCCCCC(=O)O` showed an Activity in test [1] of 59%. The EC50 in test [2] (read-out: EC50) was 7.6 µM. In addition, the IC50 in test [3] came to 0.0715 µM.
On the same counts, the results for `CCCCCc1cn(CCCC/C=C\CCCCCCC(=O)[O-])nn1.[Na+]` are 65%, 6.2 µM and 17.8 µM.
Compound `CCCCCN(C)C(=O)N(C)CCCCCCCC#CCCCC(=O)O` registered an Activity in test [1] of 77.5%. For the same compound, in test [2] (read-out: EC50), the EC50 is 2.3 µM. In addition, the IC50 in test [3] was 11.1 µM.
In turn, `CCCCCN(C)C(=O)NCCCC/C=C\CCCCCCC(=O)O` showed an Activity in test [1] of 88%. The EC50 in test [2] (read-out: EC50) was found to be 3.2 µM. The IC50 in test [3] was determined as 1.45 µM.
For the compound `CCCCCOC(=O)NCCCC/C=C\CCCCCCC(=O)O`, in test [1], the Activity is recorded as 64%. The EC50 in test [2] (read-out: EC50) came to 8.3 µM. Besides, the half-maximal inhibitory concentration (IC50) in test [3] was 2.83 µM.
Turning to `CCCCC[C@@H]1O[C@@H]1C/C=C\C/C=C\C/C=C\CCCC(=O)O` (relative stereo), the EC50 in test [2] (read-out: ED50 (the source's name)) is 2.2 µM. Moreover, in test [4], the Activity is given as 85%.
